The IC50 is the midpoint of a concentration-inhibition curve. One may read the inhibition as the drop in the measured response relative to a control, in per cent. The term EC50 denotes the concentration at which the effect is half-maximal. For orientation: Ki means a measure of affinity in units of concentration, obtained from inhibition or displacement.

SMILES strings stand for the structures. Calls of active or inactive are those of the source. The calls are words filed in the database; no cut-off is given here.

Experimental findings from ChEMBL document CHEMBL2157903, “2-Arylbenzofuran-based molecules as multipotent Alzheimer's disease modifying agents” (Eur J Med Chem, 2012) are described below.

In series [1] the target is Cholinesterase (Homo sapiens, UniProt P06276). Put plainly: Inhibition of human serum BuChE using butyrylthiocholine iodide as substrate preincubated for 20 mins prior to substrate addition by Ellman's method. In short, it runs like this:
(§1)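 Ellman method with acetylthiocholine iodide (AChE) or butyrylthiocholine iodide (BuChE) as substrate. Enzyme and inhibitor preincubated 20 min at 37 °C before substrate addition. Blanks without enzyme corrected for non-enzymatic hydrolysis. Five inhibitor concentrations giving 20-80% inhibition. IC50 from linear regression of % inhibition vs log final concentration. Mean of two or three independent measurements, each in triplicate.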
(In general: In Ellman's method for cholinesterases, released thiocholine reacts with DTNB.)

Series [2] addresses T1, Acetylcholinesterase (Homo sapiens, UniProt P22303). Nature of the series: Inhibition of human recombinant AChE using acetylthiocholine iodide as substrate preincubated for 20 mins prior to substrate addition by Ellman's method. The method, boiled down: as §1
The nature of series [3]: Inhibition of amyloid beta (25 to 35) fibril formation at 10 uM incubated up to 6 hrs by UV-Vis spectrophotometric analysis. The method, boiled down:
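Aβ25-35 at 100 μM final, in 10 mM phosphate buffer pH 7.2, sonicated 1 min on addition. Compound added in MeOH at 10 μM final, with curcumin reference alongside. Polymerization followed by UV-vis at 190-380 nm over 0-6 h. Spectra of compound alone were subtracted. At least three independent runs.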

For series [4], the system named is SH-SY5Y. Put plainly: Neuroprotective activity in human SH-SY5Y cells assessed as inhibition of amyloid beta (25 to 35)-induced cytotoxicity at 30 uM after 3 hrs by MTT assay. It is filed as functional. In short, it runs like this: (§2)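 SH-SY5Y cells in DMEM with 10% FBS were seeded at 3 × 10⁴/well for 24 h. They were exposed for 3 h at 37 °C to HFIP-pretreated unaggregated Aβ25-35 with or without compound (1–30 range). Viability was read by MTT (5 mg/mL, 2 h; isopropanol; 570/690 nm) as % of untreated control. Percentage protection is given at the highest concentration. Mean ± SD of at least two experiments.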

In series [5] the test system is SH-SY5Y. Put plainly: Neuroprotective activity in human SH-SY5Y cells assessed as inhibition of amyloid beta (25 to 35)-induced cytotoxicity after 3 hrs by MTT assay. Format: functional, cell-based. The method, boiled down:
as §2
(In general: Tetrazolium dyes change colour on reduction, which living cells bring about.)

The target in series [6] is Amyloid-beta precursor protein (Homo sapiens) (UniProt P05067). Put plainly: Inhibition of amyloid beta (25 to 35) binding to plasma membrane surface of human Sh-SY5Y cells at 30 uM after 30 mins by congo red-based spectrophotometry. Format: cell-based. In short, it runs like this: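 SH-SY5Y cells were seeded at 5 × 10³/well for 24 h, then given fresh medium with Aβ25-35 and compound for 10, 20 and 30 min. After two PBS washes, bound peptide was stained with Congo red in PBS for 20 min. Absorbance was read at 540 nm and expressed as % of untreated cells.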

In series [7] the test system is SH-SY5Y. Nature of the series: Neuroprotective effect in human SH-SY5Y cells assessed as inhibition of amyloid beta (25 to 35)-induced ROS production at 30 uM after 3 hrs by DHE-based fluorimetric analysis. It is filed as functional, cell-based. The method, boiled down:
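SH-SY5Y cells were seeded at 1 × 10⁴/well on culture slides for 24 h and treated with Aβ25-35 with or without compound for 3 h. ROS was measured with DHE loaded for 15 min in the dark, then 1 h in serum-free DMEM at 37 °C. Fluorescence microscopy covered four random fields of 50–100 cells each, scored as densitometry per cell versus untreated cells. Mean ± SD of three experiments.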

Series [8] concerns the target T2, Cannabinoid receptor 1 (Homo sapiens, UniProt P21554). Nature of the series: Displacement of [3H]CP-55940 from human recombinant CB1 receptor expressed in HEK293 cells after 90 mins. It is filed as cell-based. In short, it runs like this: (§3)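 Membranes from HEK-293 cells stably expressing human recombinant CB1 (Bmax 2.5 pmol/mg) or CB2 (Bmax 4.7 pmol/mg). Incubated with [3H]-CP-55,940 (CB1 0.14 nM, Kd 0.18 nM; CB2 0.084 nM, Kd 0.31 nM) and increasing compound concentrations for 90 min at 30 °C. Non-specific binding defined with 10 […] 55212-2. IC50 by non-linear regression, converted to Ki by Cheng-Prusoff. Means of at least n = 3.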
On the technique in general: Loss of bound radioactivity is the signal in a displacement assay; it reports binding, not function.

Series [9] addresses T3, Cannabinoid receptor 2 (Homo sapiens, UniProt P34972). Nature of the series: Displacement of [3H]CP-55940 from human recombinant CB2 receptor expressed in HEK293 cells after 90 mins. Format: cell-based. The method, boiled down:
as §3

Series [10] can be described thus: Inhibition of amyloid beta (25 to 35) fibril formation incubated up to 6 hrs by UV-Vis spectrophotometric analysis. The method, boiled down:
(§4)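 Aβ25-35, sonicated 1 min, was mixed in 10 mM phosphate buffer (pH 7.2) with compound added in MeOH, on ice. Polymerization was followed by UV-visible spectroscopy at 190–380 nm over 0–6 h. Compound-alone spectra were subtracted, and peptide-alone and curcumin controls were run in parallel. IC50 (0.1–50 range) came from a sigmoidal least-squares fit. At least three independent runs.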

The nature of series [11]: Ratio of curcumin IC50 to compound IC50 for amyloid beta (25 to 35).
Series [12] addresses T2, Cannabinoid receptor 1. Nature of the series: Displacement of [3H]CP-55940 from human recombinant CB1 receptor expressed in HEK293 cells at 25 uM after 90 mins. It is filed as cell-based. In short, it runs like this:
(§5)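 Membranes from HEK-293 cells stably expressing human recombinant CB1 or CB2 were incubated with [³H]-CP-55,940 (0.14 nM for CB1; 0.084 nM for CB2) plus test compound for 90 min at 30 °C. Non-specific binding was defined with WIN 55212-2. Percent displacement of bound radioligand at the maximum tested concentration is reported. At least n = 3 experiments.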

The target in series [13] is T3, Cannabinoid receptor 2. Put plainly: Displacement of [3H]CP-55940 from human recombinant CB2 receptor expressed in HEK293 cells at 25 uM after 90 mins. Format: cell-based. The method, boiled down:
as §5

Series [14] can be described thus: Induction of amyloid beta (25 to 35) fibril formation at 10 uM incubated up to 6 hrs by UV-Vis spectrophotometry. The method, boiled down: as §4
Series [15] addresses T2, Cannabinoid receptor 1. Put plainly: Displacement of [3H]CP-55940 from human recombinant CB1 receptor expressed in HEK293 cells at 10 uM after 90 mins. It is filed as cell-based. In short, it runs like this: as §5
Series [16] deals with T3, Cannabinoid receptor 2. Nature of the series: Displacement of [3H]CP-55940 from human recombinant CB2 receptor expressed in HEK293 cells at 10 uM after 90 mins. It is filed as cell-based.
Series [17] addresses T1, Acetylcholinesterase. Nature of the series: Pseudo-irreversible inhibition of human recombinant AChE using acetylthiocholine iodide as substrate preincubated for 20 mins prior to substrate addition by Ellman's method.
For series [18], the target named is T1, Acetylcholinesterase. Nature of the series: Ratio of rivastigmine IC50 to compound IC50 for human recombinant AChE.

T3 sequence (P34972 whole entry): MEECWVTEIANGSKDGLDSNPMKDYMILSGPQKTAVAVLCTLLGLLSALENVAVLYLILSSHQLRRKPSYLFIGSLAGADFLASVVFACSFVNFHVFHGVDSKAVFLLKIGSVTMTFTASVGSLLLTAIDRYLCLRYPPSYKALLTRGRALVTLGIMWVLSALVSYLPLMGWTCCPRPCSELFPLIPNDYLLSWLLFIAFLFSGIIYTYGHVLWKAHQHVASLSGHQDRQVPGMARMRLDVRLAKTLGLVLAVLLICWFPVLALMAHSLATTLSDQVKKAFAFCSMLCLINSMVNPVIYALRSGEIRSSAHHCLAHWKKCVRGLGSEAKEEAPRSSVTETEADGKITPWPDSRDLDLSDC
T1 sequence (P22303 whole entry): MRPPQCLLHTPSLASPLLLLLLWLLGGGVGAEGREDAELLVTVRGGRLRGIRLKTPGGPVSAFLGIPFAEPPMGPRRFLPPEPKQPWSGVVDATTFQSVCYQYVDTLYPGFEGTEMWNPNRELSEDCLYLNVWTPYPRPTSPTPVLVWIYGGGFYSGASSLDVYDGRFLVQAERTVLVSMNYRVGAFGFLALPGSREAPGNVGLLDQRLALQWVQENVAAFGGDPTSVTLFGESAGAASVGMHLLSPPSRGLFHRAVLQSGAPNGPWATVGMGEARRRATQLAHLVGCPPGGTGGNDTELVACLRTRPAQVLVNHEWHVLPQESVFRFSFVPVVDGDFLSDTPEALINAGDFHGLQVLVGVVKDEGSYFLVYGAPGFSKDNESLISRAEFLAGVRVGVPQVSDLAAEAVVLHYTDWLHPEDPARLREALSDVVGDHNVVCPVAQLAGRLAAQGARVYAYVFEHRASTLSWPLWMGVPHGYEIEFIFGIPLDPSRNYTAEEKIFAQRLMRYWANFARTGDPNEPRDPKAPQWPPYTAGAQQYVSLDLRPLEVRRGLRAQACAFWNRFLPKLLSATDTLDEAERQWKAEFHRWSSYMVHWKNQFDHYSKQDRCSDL
T2 sequence (P21554 whole entry): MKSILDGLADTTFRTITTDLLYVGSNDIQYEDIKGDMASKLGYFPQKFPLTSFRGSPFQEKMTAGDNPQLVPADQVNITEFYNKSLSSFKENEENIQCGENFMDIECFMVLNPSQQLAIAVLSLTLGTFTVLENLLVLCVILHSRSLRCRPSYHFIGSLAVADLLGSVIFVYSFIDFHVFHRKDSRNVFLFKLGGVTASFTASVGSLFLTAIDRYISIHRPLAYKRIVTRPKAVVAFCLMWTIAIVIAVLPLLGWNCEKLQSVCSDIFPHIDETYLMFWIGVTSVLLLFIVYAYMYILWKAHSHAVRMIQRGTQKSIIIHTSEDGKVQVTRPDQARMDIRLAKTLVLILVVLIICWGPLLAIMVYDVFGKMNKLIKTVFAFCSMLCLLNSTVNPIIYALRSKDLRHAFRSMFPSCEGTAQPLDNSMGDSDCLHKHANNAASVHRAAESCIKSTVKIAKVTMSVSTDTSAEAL
Cholinesterase, sequence (P06276 whole entry): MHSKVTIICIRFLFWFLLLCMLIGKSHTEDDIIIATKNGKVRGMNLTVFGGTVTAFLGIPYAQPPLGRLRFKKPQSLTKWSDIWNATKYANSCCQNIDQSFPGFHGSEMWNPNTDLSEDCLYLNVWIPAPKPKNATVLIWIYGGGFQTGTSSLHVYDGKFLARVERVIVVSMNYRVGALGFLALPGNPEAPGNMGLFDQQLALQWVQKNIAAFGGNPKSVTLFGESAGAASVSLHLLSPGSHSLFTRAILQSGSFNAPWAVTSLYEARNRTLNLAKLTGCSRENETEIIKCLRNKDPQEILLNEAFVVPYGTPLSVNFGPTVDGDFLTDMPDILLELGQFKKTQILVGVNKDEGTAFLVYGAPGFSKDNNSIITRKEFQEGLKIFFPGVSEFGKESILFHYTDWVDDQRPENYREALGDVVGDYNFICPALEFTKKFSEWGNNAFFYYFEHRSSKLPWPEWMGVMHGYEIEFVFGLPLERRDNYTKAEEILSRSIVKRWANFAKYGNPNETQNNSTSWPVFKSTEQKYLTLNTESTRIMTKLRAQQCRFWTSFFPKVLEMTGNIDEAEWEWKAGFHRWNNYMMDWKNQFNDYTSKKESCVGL
Amyloid-beta precursor protein (Homo sapiens), sequence (P05067 whole entry): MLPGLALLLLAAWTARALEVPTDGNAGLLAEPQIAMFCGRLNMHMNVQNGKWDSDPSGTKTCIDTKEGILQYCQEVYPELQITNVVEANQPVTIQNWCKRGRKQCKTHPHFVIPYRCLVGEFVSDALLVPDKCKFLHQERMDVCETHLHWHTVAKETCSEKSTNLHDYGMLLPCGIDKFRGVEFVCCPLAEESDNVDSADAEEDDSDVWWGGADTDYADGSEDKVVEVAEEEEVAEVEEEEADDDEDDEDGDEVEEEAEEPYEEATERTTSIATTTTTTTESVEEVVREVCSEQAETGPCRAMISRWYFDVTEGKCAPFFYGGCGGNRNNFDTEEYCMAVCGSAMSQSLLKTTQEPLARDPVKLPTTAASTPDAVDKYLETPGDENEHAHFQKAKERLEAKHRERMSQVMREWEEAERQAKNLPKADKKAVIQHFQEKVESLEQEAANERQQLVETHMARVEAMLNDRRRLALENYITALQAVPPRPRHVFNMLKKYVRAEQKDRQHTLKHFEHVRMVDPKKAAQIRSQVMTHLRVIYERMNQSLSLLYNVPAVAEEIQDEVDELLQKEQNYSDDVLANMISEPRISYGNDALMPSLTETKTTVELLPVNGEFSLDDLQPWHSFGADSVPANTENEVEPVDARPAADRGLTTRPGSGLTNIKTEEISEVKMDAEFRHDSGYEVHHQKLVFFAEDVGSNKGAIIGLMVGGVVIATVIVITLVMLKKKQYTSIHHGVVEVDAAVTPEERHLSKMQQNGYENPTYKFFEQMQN

Regarding `Cc1cccc(C(=O)c2c(-c3cccc(OCCCCCCCN(C)Cc4ccccc4)c3)oc3ccccc23)c1`, the IC50 stood at 0.4 µM in series [1] and 102 µM in series [2] (read-out: IC50). Besides, the figures for the inhibition in series [3] and in series [5] were 48% and “Dose-dependent effect”, respectively. Also, in series [4], the inhibition at 30 µM was found to be 46.2%. Further, the inhibition entry in series [6] and in [7] was “Active” throughout. Besides, the result in series [8] and in [9] was inactive.
In the case of `CN(CCCCCCCOc1cccc(-c2cc3ccccc3o2)c1)Cc1ccccc1`, the figures for the IC50 in series [1], in [2] and in series [10] were 3 µM, “Not Active” and 3.9 µM, respectively. Further, the inhibition in [3] came out at 81%. In addition, the Ratio IC50 in series [11] was found to be 2.5.
In the case of `CN(CCCCCCCOc1ccc(-c2oc3ccccc3c2C(=O)c2ccc(-c3ccccc3)cc2)cc1)Cc1ccccc1`, the IC50 in series [1] was 88.9 µM; in series [2] it was “Not Active”. Besides, the values for the 50% effective concentration (EC50) in [8] and in series [9] were 7.74 µM and 7.06 µM, respectively. Further, the inhibition constant Ki in [8] was found to be 3.12 µM; in series [9] it was 1.79 µM. The figures for the Activity in series [12] and in series [13] were 80% and 86%, respectively.
On to `CN(CCCCCCCOc1cccc(-c2oc3ccccc3c2C(=O)c2ccccc2)c1)Cc1ccccc1`, for which the IC50 amounted to 2.88 µM in [1] and 0.24 µM in series [2] (read-out: IC50). Moreover, the figures for the inhibition in [3] and in [5] were 35% and “Dose-dependent effect”, respectively. Also, the inhibition at 30 µM in series [4] was 48.4%. For the same compound, the inhibition entry in series [6] and in series [7] was “Active” throughout. Moreover, the outcome in series [8] and in series [9] was inactive.
With `CN(CCCCCCCOc1ccc(-c2oc3ccccc3c2C(=O)c2c3ccccc3cc3ccccc23)cc1)Cc1ccccc1`, the concentration for half-maximal inhibition (IC50) came out at 81.2 µM in series [1] and 67.7 µM in [2] (read-out: IC50). Further, the Activity entry in series [14] was “Toxic”; in series [15] it was 30.3%; in [16], 9.87%. For the same compound, the EC50 in series [8] and in [9] was more than 10 µM throughout. In addition, the inhibition constant Ki in series [8] and in [9] was more than 10 µM in each case.
Take `CNC(=O)Oc1cccc(CN(C)CCCCCCCOc2ccc(-c3oc4ccccc4c3C(=O)c3ccc(C)cc3)cc2)c1`: the values for the IC50 in series [1] and in series [2] (read-out: IC50) were 0.88 µM and 0.34 µM, respectively. The inhibition entry in series [17] was “Active”. The Ratio IC50 in series [18] amounted to 1.
